Results published in article PMC8190911 (ACS Omega, 2021).

What was measured:
[1] = biological target: urease from Canavalin ensiformis (jack bean) (Canavalia ensiformis, UniProt P07374); experiment: Inhibition of urease activity; type: biochemical
[2] = biological target: T1, horseradish peroxidase (HRP) (Armoracia rusticana, UniProt P00433); experiment: Inhibition of HRP activity; type: biochemical
T1 sequence (P00433 31-338 limits assumed): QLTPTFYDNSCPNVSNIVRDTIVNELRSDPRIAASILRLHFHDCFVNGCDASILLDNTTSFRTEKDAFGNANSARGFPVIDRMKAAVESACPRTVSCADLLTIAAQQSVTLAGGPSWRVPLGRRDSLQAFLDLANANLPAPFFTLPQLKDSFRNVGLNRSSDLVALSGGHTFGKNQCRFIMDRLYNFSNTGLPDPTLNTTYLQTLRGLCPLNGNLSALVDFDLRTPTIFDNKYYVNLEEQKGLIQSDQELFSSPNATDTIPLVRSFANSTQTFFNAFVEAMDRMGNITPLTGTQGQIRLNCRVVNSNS
In short: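 HRP (10 μL) combined with test compound (10 μL, 250–1000 μM) and 100 μL TMB. Reaction started with 0.03% (v/v) H2O2. The blue oxidised TMB product was read at 655 nm and % inhibition calculated against uninhibited activity. Sodium azide at 1000 μM served as reference inhibitor. Performed in triplicate.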

rat splenic lymphocytes = experiment: Splenic lymphocyte proliferation with Con-A and HU; type: cell-based; conditions: HU 50 μM, rutin or gallic acid 10 μM, Con-A 5 μg/mL, 48 h, MTT
In short: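 Spleens were taken aseptically from control rats into incomplete RPMI and minced through a strainer. Erythrocytes were lysed with 155 mM NH4Cl, 12 mM NaHCO3 and 0.1 mM EDTA, and the cells were washed and resuspended in complete RPMI. Cells were seeded at 2.5 × 10^4 per well, pretreated with test compound plus HU for 1 h at 37 °C, then stimulated with Con-A for 48 h. MTT (2.5 mg/mL, 20 μL) was added for 4 h and absorbance read at 570 nm. Groups were compared by Student's t-test.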

OATP1B3 = conditions: read-out: IC50, inhibition of OATP1B3-mediated transport of CCK-8; ref Li et al.; cited from earlier work
[3] = rat; cited from earlier work
red blood cells = experiment: Hemolysis assay on rat RBCs; type: cell-based; conditions: up to 1 mg/mL, 30 min at 37 °C
In short: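 Blood from control rats drawn into aqueous EDTA and spun at 8000 rpm for 10 min. RBCs washed three times in PBS (pH 7.4) and diluted 1:10. Diluted cells (100 μL) mixed with 900 μL PBS containing test compound at 0.1 to 1 mg/mL. Blank PBS served as negative control and 1% Triton X-100 as positive control. Incubated 30 min at 37 °C with shaking, spun at 4 °C, supernatant absorbance read at 540 nm. % hemolysis scaled between the PBS and Triton absorbances.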

CYP2E1 = conditions: cited from earlier work
[4] = at the concentration range of 250–1000 μM

Chain of urease from Canavalin ensiformis (jack bean) (P07374 whole entry, looked up): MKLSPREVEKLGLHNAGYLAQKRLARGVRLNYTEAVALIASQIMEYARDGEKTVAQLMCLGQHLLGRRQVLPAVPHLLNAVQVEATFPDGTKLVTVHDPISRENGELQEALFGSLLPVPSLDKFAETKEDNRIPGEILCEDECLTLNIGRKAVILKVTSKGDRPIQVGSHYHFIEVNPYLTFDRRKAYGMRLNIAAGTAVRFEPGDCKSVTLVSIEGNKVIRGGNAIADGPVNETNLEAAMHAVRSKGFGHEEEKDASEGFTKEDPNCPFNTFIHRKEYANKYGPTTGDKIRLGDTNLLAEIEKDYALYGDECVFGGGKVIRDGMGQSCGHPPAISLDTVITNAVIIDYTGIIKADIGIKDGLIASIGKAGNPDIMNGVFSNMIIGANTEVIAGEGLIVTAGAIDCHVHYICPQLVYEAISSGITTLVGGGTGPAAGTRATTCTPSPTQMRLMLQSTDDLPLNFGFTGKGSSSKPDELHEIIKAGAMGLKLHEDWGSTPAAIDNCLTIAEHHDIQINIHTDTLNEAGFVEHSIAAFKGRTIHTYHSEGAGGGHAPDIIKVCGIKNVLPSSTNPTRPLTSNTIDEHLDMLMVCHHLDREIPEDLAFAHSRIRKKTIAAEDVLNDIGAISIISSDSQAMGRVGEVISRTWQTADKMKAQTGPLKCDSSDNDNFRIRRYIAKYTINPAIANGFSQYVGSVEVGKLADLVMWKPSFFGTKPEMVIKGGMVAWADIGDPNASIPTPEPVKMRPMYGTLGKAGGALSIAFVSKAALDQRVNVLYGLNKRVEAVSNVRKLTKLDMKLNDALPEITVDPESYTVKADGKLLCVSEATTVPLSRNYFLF

SMILES | IC50 [1] [µM] | inhibition of HRP [2, 4] | effect on proliferation of lymphocytes (rat splenic lymphocytes) | IC50 (OATP1B3) [µM] | effect on oral exposure of rosuvastatin [3] | inhibition of HRP ([2]; at a concentration of 1000 μM) [%] | RBCs lysis (% Hb released relative to positive and negative controls) (red blood cells) [%] | effect on expression of CYP2E1 (CYP2E1)
O=C(O)c1cc(O)c(O)c(O)c1 [gallic acid] | 635 | 53–70% | significantly elevated the proliferation of lymphocytes | 1.6 | augmented the oral exposure of rosuvastatin |  |  | 
[N-]=[N+]=[N-].[Na+] [sodium azide, reference compound] |  |  |  |  |  | 97 |  | 
NC(=O)NO [HU, Hydroxyurea, reference compound] |  |  | decreased |  |  |  |  | 
C[C@@H]1O[C@@H](OC[C@H]2O[C@@H](Oc3c(-c4ccc(O)c(O)c4)oc4cc(O)cc(O)c4c3=O)[C@H](O)[C@@H](O)[C@@H]2O)[C@H](O)[C@H](O)[C@H]1O [rutin, Rutin] | 780 | 40–64% | no considerable influence |  |  |  | ≤ 5 | enhanced its expression
